In ChEMBL document CHEMBL1122756, “Synthesis of (E)-5-(3,3,3-trifluoro-1-propenyl)-2'-deoxyuridine and related analogues: potent and unusually selective antiviral activity of (E)-5-(3,3,3-trifluoro-1-propenyl)-2'-deoxyuridine against herpes simplex virus type 1” (1984):
In brackets after ≈: the same amount, converted by molar mass.

How the values were obtained:
[1] = system: Human alphaherpesvirus 1; assay: Compound was evaluated for antiviral activity against HSV-1(TK-, strain B2006); type: functional
In short: (§1)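 Herpes stocks grown in primary rabbit kidney (PRK) cells. Confluent PRK cultures were inoculated at 0.03 pfu/cell, and the compound's effect on virus multiplication was measured. The readout is ID99, the concentration that cuts viral yield by 99%.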

[2] = system: Human alphaherpesvirus 1; assay: Compound was evaluated for antiviral activity against HSV-1(strain KOS); type: functional; in short: as §1
[3] = system: Human alphaherpesvirus 2; assay: Compound was evaluated for antiviral activity against HSV-2(strain G); type: functional; in short: as §1
[4] = species on record: Oryctolagus cuniculus; assay: Concentration of compound required to inhibit [methyl-3H]dThd incorporation into host cell DNA by 50% in primary rabbit kidney cell cultures; type: functional; conditions: read-out: ID50 (the source's name)
In short: (§2)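 Uptake of radiolabel into DNA was measured in PRK cultures. Input per 10^5 cells was 6 pmol (0.25 µCi) of [1',2'-3H]dUrd for the dUrd line, or 10 pmol (0.38 µCi) of [methyl-3H]dThd for the dThd line. The value is the concentration giving 50% inhibition of incorporation.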

[5] = species on record: Oryctolagus cuniculus; assay: Concentration of compound required to inhibit [1',2'-3H]dUrd incorporation into host cell DNA by 50% in primary rabbit kidney cell cultures; type: functional; conditions: read-out: ID50 (the source's name); in short: as §2
[6] = system: Vaccinia virus; assay: Compound was evaluated for antiviral activity against vaccinia; type: functional, Orthopoxvirus vaccinia
[7] = system: Vaccinia virus; assay: Compound was evaluated for its antiviral activity against vaccinia; type: functional, Orthopoxvirus vaccinia

Q: For `O=c1[nH]c(=O)n([C@H]2C[C@H](O)[C@@H](CO)O2)cc1I` [IDOXURIDINE], which ID99 [1] is on record?
A: >100 µg/mL

Q: And the ID99 [2]?
A: 0.1 µg/mL

Q: What about the ID99 [3] of the same compound?
A: 0.8 µg/mL

Q: And the IC50 [4]?
A: 1 µg/mL (≈ 2.82 µM)

Q: And the IC50 [5]?
A: 0.25 µg/mL (≈ 0.706 µM)

Q: What about the ID99 [6] of the same compound?
A: 0.25 µg/mL

Q: What does the source list for `O=c1[nH]c(=O)n([C@H]2C[C@H](O)[C@@H](CO)O2)cc1C(F)(F)F` [TRIFLURIDINE]?
A: ID99 [1]: 0.4 µg/mL; ID99 [2]: 0.7 µg/mL; ID99 [3]: 1.2 µg/mL; IC50 [4]: 20 µg/mL (≈ 67.5 µM); IC50 [5]: 0.01 µg/mL (≈ 0.0338 µM); ID99 [6]: 0.12 µg/mL

Q: How did the ID99 [1] turn out when `O=c1[nH]c(=O)n([C@H]2C[C@H](O)[C@@H](CO)O2)cc1/C=C/Br` [BRIVUDINE] was run?
A: >100 µg/mL

Q: What about the ID99 [2] of the same compound?
A: 0.008 µg/mL

Q: And the ID99 [3]?
A: 3 µg/mL

Q: And the IC50 [4]?
A: 70 µg/mL (≈ 210 µM)

Q: And the IC50 [5]?
A: 20 µg/mL (≈ 60 µM)

Q: What about the ID99 [7] of the same compound?
A: 22 µg/mL

Q: Which results are given for `C/C=C/c1cn([C@H]2C[C@H](O)[C@@H](CO)O2)c(=O)[nH]c1=O`?
A: ID99 [1]: >100 µg/mL; ID99 [2]: 0.15 µg/mL; ID99 [3]: 18 µg/mL; IC50 [4]: 25 µg/mL (≈ 93.2 µM); IC50 [5]: 40 µg/mL (≈ 149 µM); ID99 [6]: >100 µg/mL

Q: How did the ID99 [1] turn out when `O=c1[nH]c(=O)n([C@H]2C[C@H](O)[C@@H](CO)O2)cc1/C=C/C(F)(F)F` was run?
A: >100 µg/mL

Q: And the ID99 [2]?
A: 0.03 µg/mL

Q: And the ID99 [3]?
A: 100 µg/mL

Q: And the IC50 [4]?
A: 300 µg/mL (≈ 931 µM)

Q: What about the IC50 [5] of the same compound?
A: 150 µg/mL (≈ 465 µM)

Q: What about the ID99 [6] of the same compound?
A: >100 µg/mL
